# Assay outcomes from PubChem BioAssay.
# KCNQ1 pot: potentiates or activates the human KCNQ1 potassium channel | CHO-K1 KCNQ1, thallium flux FluxOR fluorescence; active compounds read high | actives 0.35% (n = 310,000) | AID 2648 | B-score at 10 µM;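 active = fluorescence ratio B-score, a plate-corrected score, at least three library SD, with initial intensity B-score within 5 SD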
#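 Assay system: stable KCNQ1 CHO-K1 line; medium: assay buffer, equal DMSO in all wells; timing: 90 min dye loading and 20 min compound exposure, both at room temperature; technique: kinetic FluxOR thallium fluorescence, 10-s 1-Hz baseline, 110-s post-stimulus read; read-out basis: B score of baseline-normalized fluorescence ratio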
# Kir21 block: Kir2.1 (mouse) channel inhibition. P35561. B-score at 10 µM. HEK293-Kir2.1, FluxOR thallium flux fluorescence; active compounds read low. actives 0.85% (n = 310,000);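 active = fluorescence ratio B-score at or below minus 3 SD of library scores, with starting-brightness B-score within 2 SD, cut at about -4.2 in these data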;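 also: channel flux triggered by added potassium and thallium sulfate stimulus; B-score of peak minus minimum fluorescence over baseline after thallium stimulus; more negative B-score means stronger Kir2.1 block with less thallium influx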
# KCNQ1 inh: inhibitors of human KCNQ1 potassium channel; P51787; CHO-K1 KCNQ1, FluxOR thallium flux fluorescence; active compounds read high; B-score at 10 µM; actives 1.3% (n = 310,000); AID 2642;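 active = compounds whose thallium flux B-score, printed positive for inhibition, exceeds three library SD while starting fluorescence stays within three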;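 also: channel opened by potassium depolarization with thallium stimulus after 20 min compound exposure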
# hERG protect: hERG (human) protection from proarrhythmic block. AID 1511. CHO-hERG, FluxOR thallium flux, dofetilide IC70 present. actives 0.51% (n = 310,000). Q12809. activation (rescue from dofetilide block), less the hit threshold, % at 10 µM;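 active = activation above the mean of controls blocked by dofetilide plus 5 SD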;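 also: thallium influx through hERG after potassium depolarization seen as dye fluorescence rise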
# Target sequence (Q12809 whole entry, looked up): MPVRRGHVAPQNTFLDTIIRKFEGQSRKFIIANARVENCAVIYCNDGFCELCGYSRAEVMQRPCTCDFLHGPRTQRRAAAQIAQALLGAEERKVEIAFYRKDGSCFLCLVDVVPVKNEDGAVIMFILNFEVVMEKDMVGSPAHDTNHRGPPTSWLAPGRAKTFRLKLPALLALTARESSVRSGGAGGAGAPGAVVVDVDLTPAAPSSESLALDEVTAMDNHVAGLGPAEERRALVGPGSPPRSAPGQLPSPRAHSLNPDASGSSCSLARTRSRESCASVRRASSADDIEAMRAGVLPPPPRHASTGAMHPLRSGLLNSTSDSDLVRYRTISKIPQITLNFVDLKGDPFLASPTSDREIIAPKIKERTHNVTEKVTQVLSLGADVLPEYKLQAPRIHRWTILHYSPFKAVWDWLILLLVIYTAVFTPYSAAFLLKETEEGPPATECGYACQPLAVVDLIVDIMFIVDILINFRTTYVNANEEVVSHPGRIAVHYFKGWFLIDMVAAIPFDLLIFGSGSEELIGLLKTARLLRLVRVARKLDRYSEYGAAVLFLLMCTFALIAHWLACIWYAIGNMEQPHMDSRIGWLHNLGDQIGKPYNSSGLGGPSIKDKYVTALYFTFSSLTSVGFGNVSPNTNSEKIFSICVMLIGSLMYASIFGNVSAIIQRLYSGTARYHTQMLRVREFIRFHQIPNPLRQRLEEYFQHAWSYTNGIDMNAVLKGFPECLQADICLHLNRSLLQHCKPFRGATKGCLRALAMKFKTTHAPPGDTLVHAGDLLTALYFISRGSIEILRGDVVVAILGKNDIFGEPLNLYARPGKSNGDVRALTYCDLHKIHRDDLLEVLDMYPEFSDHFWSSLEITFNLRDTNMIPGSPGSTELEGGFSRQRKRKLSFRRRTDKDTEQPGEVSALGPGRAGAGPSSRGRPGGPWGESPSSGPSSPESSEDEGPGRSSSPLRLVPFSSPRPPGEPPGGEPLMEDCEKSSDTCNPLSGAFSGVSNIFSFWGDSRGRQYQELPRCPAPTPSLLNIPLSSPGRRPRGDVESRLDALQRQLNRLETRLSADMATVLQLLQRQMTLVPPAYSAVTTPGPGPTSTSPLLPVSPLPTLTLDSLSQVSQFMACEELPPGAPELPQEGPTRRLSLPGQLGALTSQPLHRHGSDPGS
# KCNK9 block: inhibitors of human KCNK9 two-pore domain potassium channel. HEK293 KCNK9, FluxOR thallium flux fluorescence; active compounds read low. B-score at 10 µM. Q9NPC2. actives 1.2% (n = 310,000). AID 488922;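 active = ratio B-score over 3 SD below the library mean, with starting fluorescence within 5 SD of its mean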;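 also: negative B-score means less thallium flux so channel inhibition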
# KCNK3 inh: human KCNK3 channel inhibition, primary screen; actives 0.84% (n = 340,000); B-score at 10 µM; O14649; CHO-KCNK3 thallium flux, FluxOR fluorescence; active compounds read low;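 active = B-score under library mean minus 4 SD, starting fluorescence ratio at most library mean plus 5 SD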;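 also: more negative B-score means stronger inhibition of thallium flux through KCNK3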
# KCNK9 block conf: confirmation of human KCNK9 potassium channel inhibitors. shares compounds with KCNK9 block. HEK293 KCNK9 cells, FluxOR thallium flux fluorescence. inhibition, % at 10 µM. actives 43% (n = 4,900);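 active = thallium signal inhibited by more than 5 SD of the compound-free buffer control wells, on both duplicate plates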;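 also: 0% = assay buffer control wells without compound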
# Kir2-1 spec: mouse Kir2.1 off-target activity of KCNK9 modulators | shares compounds with KCNK9 block | Kir2.1 cells, FluxOR thallium flux fluorescence | inhibition, % at 10 µM | actives 4% (n = 4,900);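 active = thallium signal drop more than 5 SD beyond the mean of the no-compound control wells, seen in both duplicate plates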;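 also: signal is fluorescence rise after thallium addition divided by baseline fluorescence; plate controls were assay buffer only for no effect and full block by chlorpromazine control for full effect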
# HEK293 Tl ctr: second check of KCNK9 modulator effects in non-induced HEK293 cells | shares compounds with KCNK9 block | FluxOR thallium flux | inhibition, % at 10 µM | actives 40% (n = 4,900);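 active = thallium signal drop beyond 5 SD of the untreated control mean, on both duplicate plates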;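 also: plate controls were buffer only IC0 wells for no effect and SID17386958 at its maximal inhibitory level for full effect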
# KCNK3 inh conf: human KCNK3 channel inhibition, confirmation assay; shares compounds with KCNK3 inh; CHO-KCNK3 thallium flux, FluxOR fluorescence; 0% buffer, 100% carvedilol maximal block; ratio percent of control, % at 10 µM; actives 99% (n = 2,400); AID 651638;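 active = ratio percent of control, averaged over triplicates, above buffer control mean plus 5 SD, cut at about 64% in these data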;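 also: ratio is the fluorescence rise from min to max over baseline after thallium stimulus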
# KCNK3 noninduced: counter-screen for KCNK3 inhibitors: effect in non-induced cells; thallium flux ratio (lower = more inhibition) at 10 µM; shares compounds with KCNK3 inh; actives 40% (n = 2,400); non-induced KCNK3 parental cells, FluxOR thallium flux; active compounds read low;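 active = thallium flux ratio, averaged over three wells, more than 5 SD below the buffer control mean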;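 also: host cells are CHO cells without KCNK3 induction; ratio is peak minus trough fluorescence over baseline then normalized to buffer controls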
# * hit, by the source's call; i = inactive; nt = no result shown. The list is not random: actives were taken first. Their share in the collection is about 3.7%.
SMILES,KCNQ1 pot,Kir21 block,KCNQ1 inh,hERG protect,KCNK9 block,KCNK3 inh,KCNK9 block conf,Kir2-1 spec,HEK293 Tl ctr,KCNK3 inh conf,KCNK3 noninduced
CCOc1ccc(CCNC(=O)COC(=O)c2cccc(S(=O)(=O)N3CCCC3)c2)cc1OCC,i,-1.3,i,-9,-9.4*,-9.2*,38%*,i,36%*,65*,i
COc1ccc(NC(=O)Cc2ccccc2F)cc1S(=O)(=O)N1CCCCC1,nt,nt,nt,nt,nt,i,nt,nt,nt,nt,nt
c1ccc(N2CCN(c3ncnc4sc5c(c34)CCC5)CC2)cc1,i,-0.27,i,-6,-15*,i,46%*,i,44%*,119*,0.15*
COC(=O)/C(=C\c1cc(OC)c(OC)c(OC)c1)c1nc2ccccc2[nH]1,i,-1.3,i,-8,i,i,nt,nt,nt,nt,nt
O=S(=O)(c1ccccc1)N1CCN=C1SCc1ccccc1Cl,i,-1.6,i,-3,-9.7*,-11*,34%*,i,44%*,114*,i
COc1ccc(Cl)cc1NC(=O)CN(C)Cc1cccs1,i,0.81,i,-4,-21*,-13*,74%*,i,50%*,108*,i
Cc1ccc(NS(=O)(=O)c2cc(C(=O)NCCSC3CCCCC3)ccc2C)cc1,i,0.24,i,-6,i,i,nt,nt,nt,nt,nt
CC(C)(C)c1ccc(CSc2nnc(-c3ccccn3)n2Cc2ccco2)cc1,i,-1.1,i,-16,-11*,i,66%*,42%*,40%*,126*,0.14*
O=S(=O)(NCCCc1ccccc1)c1ccccc1,i,-0.64,i,-8,i,i,nt,nt,nt,nt,nt
COCCC1CCCCN1Cc1cn(-c2ccccc2)nc1-c1ccc2c(c1)OCO2 (stereo not drawn),i,-0.77,i,-12,i,i,i,i,i,nt,nt
Cc1cccc(N2CCN(C(=O)c3ccc(CS(=O)Cc4ccc(Cl)cc4)o3)CC2)c1C (stereo not drawn),i,0.17,i,-15,i,i,nt,nt,nt,nt,nt
CSc1nc(C(=O)N2CCCC(Nc3ccc(C)c(C)c3)C2)cs1 (stereo not drawn),i,-2.8,i,-7,i,i,i,i,i,nt,nt
O=S(=O)(NCc1cccs1)c1ccccc1Cl,i,-0.01,i,-14,i,i,nt,nt,nt,nt,nt
Cc1ccc(S(=O)(=O)n2nc(OC(=O)c3ccccc3C)cc2N)cc1,i,0.03,i,-2,-18*,-15*,70%*,i,74%*,117*,i
COc1cc2c(cc1OC)CN(C(=O)c1oc3ccccc3c1C)CC2,i,-0.51,i,-6,-9.9*,-10*,34%*,i,33%*,100*,i
O=C(Nc1ccccc1N1CCN(c2ccc(F)cc2)CC1)c1ccccc1,i,-1.5,i,-4,-10*,-14*,i,i,29%*,125*,0.15*
Cc1cc(C(=O)CSc2ncnc3ccccc23)c(C)n1C1CC1,nt,nt,nt,nt,nt,i,nt,nt,nt,nt,nt
O=C(COC(=O)c1cccnc1Cl)Nc1cc(S(=O)(=O)N2CCCCCC2)ccc1Cl,nt,nt,nt,nt,nt,i,nt,nt,nt,nt,nt
Cc1nnc(SCC(=O)Nc2ccc(S(N)(=O)=O)cc2)n(N)c1=O,nt,nt,nt,nt,nt,i,nt,nt,nt,nt,nt
COc1ccc(-c2nn(-c3ccccc3)cc2CNC[C@H]2O[C@@H](n3cnc(C(N)=O)n3)[C@H](O)[C@@H]2O)cc1,nt,nt,nt,nt,nt,i,nt,nt,nt,nt,nt
Cc1ccc2nc(NCCc3ccccc3)c3nncn3c2c1,i,0.31,i,-8,i,i,nt,nt,nt,nt,nt
O=C(c1ccco1)N(CCC(c1ccccc1)c1ccco1)Cc1ccc(F)cc1 (stereo not drawn),i,-4.4*,i,-19,-14*,-11*,66%*,40%*,31%*,95*,0.15*
COc1ccccc1C(=O)N/N=C/C(C)=C/c1ccccc1,i,-0.12,i,-6,-10*,i,48%*,i,30%*,nt,nt
Cc1ccccc1-n1c(=O)c2ccccc2n(CC(=O)NCc2ccco2)c1=O,i,-0.33,i,-10,i,i,nt,nt,nt,nt,nt
COC(=O)c1ccccc1NC(=O)N1CCc2ccc(NC(=O)c3ccccn3)cc2C1,i,-0.85,i,-8,-8.3*,i,42%*,i,26%*,134*,0.16*
SMILES,KCNQ1 pot,Kir21 block,KCNQ1 inh,hERG protect,KCNK9 block,KCNK3 inh,KCNK9 block conf,Kir2-1 spec,HEK293 Tl ctr,KCNK3 inh conf,KCNK3 noninduced
CC1CCCCN1S(=O)(=O)c1ccc(NC(=O)c2cccs2)cc1 (stereo not drawn),i,-1.5,i,-12,-8.7*,i,41%*,i,i,88*,i
C=CC[n+]1c(/C=C2\C=Cc3cc(C)ccc3N2CC)ccc2ccccc21,i,-6.5*,16*,-33,-13*,-16*,78%*,88%*,63%*,146*,0.11*
CCOC(=O)C1(CCCc2ccccc2)CCN(Cc2nccn2CC)CC1,i,-2.9,i,-17,i,i,i,i,i,nt,nt
CC(C)CN(CCOc1cccc(N2C(=O)C3=C(CCCC3)C2=O)c1)CC(C)C,i,0.31,i,-9,i,i,i,i,i,nt,nt
O=[N+]([O-])c1cccc(C2CC(c3ccccc3)=NN2c2ccccc2)c1 (stereo not drawn),i,1.5,i,-5,-10*,i,56%*,i,28%*,94*,i
Cc1c(N2C(=O)/C(=C\c3cccc4ccccc34)SC2=S)c(=O)n(-c2ccccc2)n1C,i,-0.26,i,-6,i,-9.4*,i,i,i,nt,nt
CCn1c2ccccc2c2cc(NC(=O)CN3CCCC3)ccc21,i,-3.5,i,-5,i,i,nt,nt,nt,nt,nt
CC(C)CC(=O)Nc1ccc(C(=O)COC(=O)C2CC(=O)N(Cc3ccccc3)C2)cc1 (stereo not drawn),nt,nt,nt,nt,nt,i,nt,nt,nt,nt,nt
